FN deposit inh: fibronectin deposition inhibition; hit rate 0.086% among 350,000; inhibition, % at 12.6 µM; AH1F fibroblasts, Alexa488-fibronectin deposition fluorescence, overnight;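 active = mean inhibition across replicates of 30% or more, regardless of how many single replicates reach that level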;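 note: positive control wells lacked labelled fibronectin entirely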
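Material: AH1F fibroblasts assembling fluorescent fibronectin matrix; amount: 10000 AH1F cells/well; medium: DMEM, 2% serum; reagent: Alexa488-fibronectin, 24 nM final in well; dosing: single compound dose, delivered by pin transfer; incubation: 1 h adhesion, overnight exposure; detection: fluorescence after three HBSS washes, excitation 485 nm, emission 525 nm; measure: fibronectin deposition inhibition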
DENV2 CPE rescue: DENV2-induced cell death inhibition | DENV2-infected cells, cytopathic effect rescue, plate reader | hit rate 1.7% among 350,000 | CPE inhibition, % at 9.99 µM; in the data active = CPE inhibition above about 20%, passing the limit was not always enough; tested in BHK-21 cells;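 note: 0% = median of neutral control wells and 100% = median of positive control wells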
Xi reactivation: activators of X-chromosome reactivation in mouse fibroblasts; XiGFP mouse fibroblasts, % GFP-positive cells imaging, 3 d; cells co-treated with 5-aza-dC sensitizer; scaled so ellipticine positive control = 100%; activation, % at 7.58 µM; hit rate 0.055% among 360,000;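 active = mean normalized replicate activation at least 10% and every replicate at or above 10%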;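 note: 0% = median of on-plate neutral control wells and 100% = ellipticine 6 µM median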
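Material: SV40-immortalized XiGFP fibroblast cells, line 68-5-11 | Buffer or medium: DMEM containing 5-aza-dC | Dosing: One concentration, pinned | Times: 3 d treatment, 15 min room-temperature fixation | Controls: Ellipticine 6 µM positive control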
CASP6 VEID inh: inhibitors of human caspase-6 | purified caspase-6, Z-VEID-R110 cleavage fluorescence | hit rate 0.53% among 350,000 | inhibition, % at 12.5 µM;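 active = mean inhibition across replicates at least about 35%, with every replicate also reaching that limit, limit read from the data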;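 note: 0% = median of neutral control wells and 100% = no fluorescence left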
Target sequence (P55212 24-179 limits assumed): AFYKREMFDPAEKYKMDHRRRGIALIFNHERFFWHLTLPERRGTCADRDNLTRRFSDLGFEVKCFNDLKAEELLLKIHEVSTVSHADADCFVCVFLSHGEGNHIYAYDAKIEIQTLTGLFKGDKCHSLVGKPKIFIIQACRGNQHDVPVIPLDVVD
Target sequence (P55212 194-293 limits assumed): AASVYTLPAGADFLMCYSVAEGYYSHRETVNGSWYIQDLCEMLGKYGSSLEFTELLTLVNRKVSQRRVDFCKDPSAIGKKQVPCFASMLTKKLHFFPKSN
CaV13 ICDI inh: Disruptors of the CACNA1D IQ motif to Ca2+-dependent inactivation inhibitor domain association, primary screening, Förster resonance energy transfer in intact living … | HEK cells, CFP/YFP FRET ICDI-IQ, plate reader, 10 min; percent FRET-ratio fall versus neutral wells | inhibition, % at 12.3 µM | hit rate 0.098% among 340,000 | AID 743397;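 active = mean replicate inhibition of at least 30% and at least 1% of replicates passing that level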;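 note: 0% = median of the neutral control wells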
Active calls of the source: *; ! = not confirmed by another sample. This is a sample that favours compounds with a hit; in the whole collection about 2% have one here.

`Cc1cc([N+](=O)[O-])ccc1NC(=O)/C=C/c1cccs1` gave FN deposit inh 3, Xi reactivation 0 and CaV13 ICDI inh -3.
Screening COc1ccc2c3c(n(C)c2c1)[C@H](CO)N(C(=O)C1CCCC1)CC31CCN(C(=O)Nc2cccc(F)c2)CC1 returned FN deposit inh 8, DENV2 CPE rescue 28*, Xi reactivation 0 and CASP6 VEID inh 0.
Screening CO[C@H]1CN(C)C(=O)c2ccc(NC(=O)NC(C)C)cc2OC[C@H](C)N(C(=O)CC2CC2)C[C@@H]1C returned FN deposit inh 2, DENV2 CPE rescue -3, Xi reactivation 0 and CASP6 VEID inh 2.
Screening O=C(NCC1CC1)[C@@H]1[C@@H](CO)[C@@H]2Cn3c(ccc(-c4ccc(F)cc4)c3=O)[C@H]1N2 returned DENV2 CPE rescue inconclusive, Xi reactivation 0 and CASP6 VEID inh -4.
Screening CCC(=O)N1CC2(C1)CN(C(=O)Nc1ccc(F)cc1)[C@H](CO)c1c2c2ccc(OC)cc2n1C returned DENV2 CPE rescue 80* and Xi reactivation 0.
For COc1cc(/C=C2\SC(=S)N(CC(=O)O)C2=O)ccc1OS(=O)(=O)c1ccc(C)cc1 the results were FN deposit inh 0, DENV2 CPE rescue -6, Xi reactivation 0, CASP6 VEID inh 41* and CaV13 ICDI inh -6.
`Cc1cn(C2CC(O)C(O)C(CO)O2)c(=O)[nH]c1=O` (stereo not drawn) gave FN deposit inh 2, DENV2 CPE rescue -2, Xi reactivation 0, CASP6 VEID inh 0 and CaV13 ICDI inh -5.
O=C1c2ccccc2CN1CCSC(=S)N1CCOCC1 was read as FN deposit inh -1, DENV2 CPE rescue 21*, Xi reactivation 0, CASP6 VEID inh 0 and CaV13 ICDI inh -5.
For COc1ccc2c(c1)OC[C@H]1[C@H]2N2C(=O)c3cc(F)ccc3NC(=O)[C@@]2(C)[C@H]1c1ccccc1 the results were FN deposit inh 4, DENV2 CPE rescue 14, Xi reactivation 0, CASP6 VEID inh 3 and CaV13 ICDI inh -9.
For C[C@H](CO)N1C[C@H](C)[C@H](CN(C)C(=O)Nc2ccc(F)cc2)Oc2c(NC(=O)Nc3cccc4ccccc34)cccc2C1=O the results were FN deposit inh 18, DENV2 CPE rescue 42*, Xi reactivation -1 and CASP6 VEID inh -1.
Screening C[C@@H]1CN([C@H](C)CO)C(=O)Cc2cc(NS(=O)(=O)c3ccccc3)ccc2O[C@@H]1CN(C)C(=O)Nc1ccc(C(F)(F)F)cc1 returned DENV2 CPE rescue 12, Xi reactivation 0 and CASP6 VEID inh 0.
Screening COc1ccc(S(=O)(=O)N(C)C[C@H]2Oc3c(NC(=O)Nc4ccc5c(c4)OCO5)cccc3C(=O)N([C@@H](C)CO)C[C@@H]2C)cc1 returned DENV2 CPE rescue -5, Xi reactivation 0 and CASP6 VEID inh -1.
`C[C@@H]1CN([C@H](C)CO)C(=O)c2cc(NC(=O)c3ccncc3)ccc2O[C@@H](C)CCCCO[C@H]1CN(C)S(=O)(=O)c1ccccc1` gave FN deposit inh 7, DENV2 CPE rescue -4, Xi reactivation 0 and CASP6 VEID inh 2.
Screening C[C@H]1CN([C@@H](C)CO)C(=O)Cc2cc(NS(=O)(=O)c3ccc(Cl)cc3)ccc2O[C@@H]1CN(C)C(=O)Nc1ccc2c(c1)OCO2 returned Xi reactivation 0.
For COc1cccc(/C=C2/SC(=S)N(CCC(=O)N3CCOCC3)C2=O)c1 the results were FN deposit inh 2, DENV2 CPE rescue -4, Xi reactivation 0, CASP6 VEID inh -2 and CaV13 ICDI inh -2.
`C[C@@H]1CCCCO[C@H](CN(C)C(=O)Cc2ccccc2)[C@@H](C)CN([C@@H](C)CO)C(=O)c2cc(NS(=O)(=O)c3cn(C)cn3)ccc2O1` gave DENV2 CPE rescue 31*, Xi reactivation -1 and CASP6 VEID inh 0.
CCCN1C[C@H](C)[C@@H](OC)CN(C)C(=O)c2ccc(NC(=O)c3cccc(F)c3)cc2OC[C@@H]1C was read as FN deposit inh -5, DENV2 CPE rescue 29*, Xi reactivation 0 and CASP6 VEID inh -4.
COCC(=O)N1CC2(C1)[C@H](c1ccc(-c3ccc(F)cc3)cc1)[C@@H](CO)N2C(C)=O was read as DENV2 CPE rescue -8, Xi reactivation 0 and CASP6 VEID inh -2.
Screening CO[C@H]1CN(C)C(=O)c2ccc(NS(=O)(=O)c3ccccc3)cc2OC[C@H](C)N(Cc2ccccn2)C[C@@H]1C returned FN deposit inh -5, DENV2 CPE rescue 36*, Xi reactivation 0 and CASP6 VEID inh -1.
Clc1ccc(-c2csc(-c3cccnc3)n2)s1 was read as FN deposit inh 3, DENV2 CPE rescue 51*, Xi reactivation 0, CASP6 VEID inh 4 and CaV13 ICDI inh -3.
Screening Cc1cccc(CN(C)C[C@@H]2Oc3ncc(C#Cc4ccccc4)cc3C(=O)N([C@H](C)CO)C[C@@H]2C)c1 returned FN deposit inh 1, DENV2 CPE rescue -9, Xi reactivation 15* and CASP6 VEID inh 1.
C[C@@H]1CN([C@H](C)CO)C(=O)c2cccc(NC(=O)CCCCCC(=O)Nc3ccccc3N)c2O[C@@H]1CN(C)Cc1ccc(-c2ccccc2)cc1 was read as DENV2 CPE rescue 36*, Xi reactivation 0 and CASP6 VEID inh 0.
COc1cccc(NC(=O)CN(C)C(=O)c2cccc(S(=O)(=O)N3c4ccccc4CC3C)c2)c1 (stereo not drawn) was read as FN deposit inh 5, DENV2 CPE rescue 58*, Xi reactivation 0, CASP6 VEID inh -2 and CaV13 ICDI inh -8.
`C[C@@H]1CN([C@H](C)CO)C(=O)c2cc(N(C)C)ccc2O[C@@H](C)CCCCO[C@H]1CN(C)S(=O)(=O)c1ccc(Cl)cc1` gave Xi reactivation 1.
`N=C1/C(=C\c2ccc(Br)o2)C(=O)N=C2SC(CC(=O)N3CCOCC3)=NN12` gave FN deposit inh 2, DENV2 CPE rescue 0, Xi reactivation 0, CASP6 VEID inh 61* and CaV13 ICDI inh -6.
CC(C)n1c(SCC(=O)N2c3ccccc3Sc3ccccc32)nc2c1c(=O)n(C)c(=O)n2C was read as FN deposit inh 13 and CaV13 ICDI inh -4.
For COc1cccc(NC(=O)N2[C@@H]3CNC[C@H]2C3c2ccc(-c3ccccc3)cc2)c1 (stereo partly drawn) the results were FN deposit inh 3, DENV2 CPE rescue 99*!, Xi reactivation 0 and CASP6 VEID inh -2.
